Rows were chosen to be rich in hits. Some 3.7% of all compounds tested hit in one or more screens of this group.
Kir21 block: inhibitors of mouse Kir2.1 inward-rectifier potassium channel | P35561 | HEK293-Kir2.1, FluxOR thallium flux fluorescence; active compounds read low | B-score at 10 µM | 0.85% of 310,000 active | AID 1672;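 active = fluorescence ratio B-score at or below minus 3 SD of library scores, with starting-brightness B-score within 2 SD, cut at about -4.2 in these data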;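 note: channel flux triggered by added potassium and thallium sulfate stimulus; B-score of peak minus minimum fluorescence over baseline after thallium stimulus; more negative B-score means stronger Kir2.1 block with less thallium influx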
KCNQ1 inh: blocks the human KCNQ1 potassium channel. B-score at 10 µM. 1.3% of 310,000 active. P51787. CHO-K1 KCNQ1, FluxOR thallium flux fluorescence; active compounds read high;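 active = compounds whose thallium flux B-score, printed positive for inhibition, exceeds three library SD while starting fluorescence stays within three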;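 note: channel opened by potassium depolarization with thallium stimulus after 20 min compound exposure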
KCNK3 block: human KCNK3 channel inhibition, primary screen. O14649. CHO-KCNK3 thallium flux, FluxOR fluorescence; active compounds read low. B-score at 10 µM. 0.84% of 340,000 active. AID 602410;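 active = B-score under library mean minus 4 SD, starting fluorescence ratio at most library mean plus 5 SD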;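 note: more negative B-score means stronger inhibition of thallium flux through KCNK3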
KCNK9 block: inhibitors of human KCNK9 two-pore domain potassium channel; Q9NPC2; HEK293 KCNK9, FluxOR thallium flux fluorescence; active compounds read low; B-score at 10 µM; 1.2% of 310,000 active;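 active = ratio B-score over 3 SD below the library mean, with starting fluorescence within 5 SD of its mean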;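 note: negative B-score means less thallium flux so channel inhibition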
hERG rescue: compounds protecting human hERG from proarrhythmic drug block; activation (rescue from dofetilide block), less the hit threshold, % at 10 µM; CHO-hERG, FluxOR thallium flux, dofetilide IC70 present; 0.51% of 310,000 active; AID 1511; Q12809;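 active = activation above the mean of controls blocked by dofetilide plus 5 SD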;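 note: thallium influx through hERG after potassium depolarization seen as dye fluorescence rise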
KCNQ1 act: potentiates or activates the human KCNQ1 potassium channel; P51787; CHO-K1 KCNQ1, thallium flux FluxOR fluorescence; active compounds read high; B-score at 10 µM; 0.35% of 310,000 active; AID 2648;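 active = fluorescence ratio B-score, a plate-corrected score, at least three library SD, with initial intensity B-score within 5 SD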
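System: Stable KCNQ1 CHO-K1 line | Incubation: 90 min dye loading and 20 min compound exposure, both at room temperature | Measure: Ratio B score | Medium: Assay buffer for compound exposure, DMSO matched across wells | Compound dosing: Single-concentration screen | Probe or stimulus: K+/Tl+ depolarizing stimulus | Measured by: Kinetic FluxOR fluorescence, 10 s baseline plus 110 s post-stimulus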
KCNK9 block conf: human KCNK9 inhibitor confirmation; shares compounds with KCNK9 block; AID 492992; inhibition, % at 10 µM; 43% of 4,900 active; HEK293 KCNK9 cells, FluxOR thallium flux fluorescence;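 active = thallium signal inhibited by more than 5 SD of the compound-free buffer control wells, on both duplicate plates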
Kir2-1 spec: selectivity of KCNK9 modulators against mouse Kir2.1 | shares compounds with KCNK9 block | Kir2.1 cells, FluxOR thallium flux fluorescence | inhibition, % at 10 µM | 4% of 4,900 active | AID 492993;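 active = thallium signal drop more than 5 SD beyond the mean of the no-compound control wells, seen in both duplicate plates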;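 note: signal is fluorescence rise after thallium addition divided by baseline fluorescence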
KCNK9 uninduced: second counter-screen for KCNK9 modulators: effect in non-induced cells; 40% of 4,900 active; non-induced KCNK9-HEK293, FluxOR thallium flux; inhibition, % at 10 µM; shares compounds with KCNK9 block;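 active = thallium signal drop beyond 5 SD of the untreated control mean, on both duplicate plates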
Each line names hits and unclear results; the compound was inactive in the other large screens (follow-up assays come after a bar, where shown).

COc1ccc(CN(C)C(=O)Cn2cnc3c(OCc4ccccc4)ncnc32)cc1OC	none (no result: Kir21 block, KCNQ1 inh, KCNK9 block, hERG rescue, KCNQ1 act)
O=C(c1ccco1)N1CCN(C(=S)Nc2ccccc2C(F)(F)F)CC1	none
O=C(O)CCCCCn1c(SCC(=O)c2ccc(O)c(O)c2)nc2ccsc2c1=O	none
CCOc1ccccc1NC(=O)CSc1nnc(-c2cccnc2)o1	none
Cc1ccc(OCc2cc(C(=O)N3CCCCCCC3)no2)cc1C	none
OC(CSc1ccccc1)CN1CCN(c2ccc(Cl)cc2)CC1 (stereo not given)	none (no result: Kir21 block, KCNQ1 inh, KCNK9 block, hERG rescue, KCNQ1 act)
Cc1ccc(Cl)cc1N(CC(=O)Nc1cccc(N(C)S(C)(=O)=O)c1)S(C)(=O)=O	none
COc1ccc([N+](=O)[O-])cc1NC(=O)C(C)c1ccccc1 (stereo not given)	none
O=C(CSCc1ccccc1)N1CCN(c2ccccc2)CC1	none
COc1ccccc1N1CCN(Cc2cc3c(cc2Br)OCCO3)CC1	none | KCNK9 block conf inactive | Kir2-1 spec inactive | KCNK9 uninduced inactive
COc1ccc2c(c1)c(CC(=O)OC(C)C(=O)N(C)C)c(C)n2C(=O)c1ccc(Cl)cc1 (stereo not given)	none | KCNK9 block conf inactive | Kir2-1 spec inactive | KCNK9 uninduced inactive
COc1ccc(N2CCN(Cc3csc(C)c3-c3ccc(C)cc3)CC2)cc1	none | KCNK9 block conf inactive | Kir2-1 spec inactive | KCNK9 uninduced inactive
Cc1nc(-c2coc3c(CN(C)C)c(O)ccc3c2=O)cs1	KCNK9 block -8.17 | KCNK9 block conf inactive | Kir2-1 spec inactive | KCNK9 uninduced inactive
CCC(C)(C)n1nnnc1C(c1cccs1)N1CCc2ccccc21 (stereo not given)	KCNK9 block -9.2 | KCNK9 block conf 51% | Kir2-1 spec inactive | KCNK9 uninduced 36%
O=C(CN1CCN(c2ccc(O)cc2)CC1)N(C1CC1)C1CCS(=O)(=O)C1 (stereo not given)	none (no result: Kir21 block, KCNQ1 inh, KCNK9 block, hERG rescue, KCNQ1 act)
COc1ccc(Cn2c(=O)[nH]c3cc(C(=O)N4CCN(c5ccc(C(C)=O)cc5)CC4)ccc3c2=O)cc1	none
O=C(CCC1CCCC1)Nc1cc(C(F)(F)F)ccc1N1CCOCC1	none
O=C(COC(=O)c1cc(-c2ccccc2)nc2ccccc12)Nc1ccc2c(c1)OCO2	none
O=C1CCC(C(=O)Nc2cccc(S(=O)(=O)Nc3ccccc3F)c2)=NN1	none (no result: Kir21 block, KCNQ1 inh, KCNK9 block, hERG rescue, KCNQ1 act)
CCn1c(=NC(=O)CSC(C)=O)sc2cc(OC)ccc21	KCNK9 block -14 | KCNK9 block conf 60% | Kir2-1 spec inactive | KCNK9 uninduced 32%
Clc1ccc(N=c2ssnc2Cl)nc1	none
CC1Cc2ccccc2N1C(=O)c1cc2sccc2n1Cc1ccc(F)cc1 (stereo not given)	KCNQ1 inh 8, KCNK9 block -9.8 | KCNK9 block conf 37% | Kir2-1 spec inactive | KCNK9 uninduced 23%
COc1ccc(Cl)cc1NC(=O)CN1C(=O)NC2(CCCC2)C1=O	none
COc1cc(NS(=O)(=O)c2ccc(NC(=S)NC(=O)c3sc4ccccc4c3Cl)cc2)nc(OC)n1	none | KCNK9 block conf inactive | Kir2-1 spec inactive | KCNK9 uninduced inactive
COC(=O)c1cc(=O)n(Cc2cccs2)c(=Nc2ccc(F)cc2)s1	none
COC(=O)C(C(=O)OC)C1C=CCN(C(C)=O)C1 (stereo not given)	none (no result: Kir21 block, KCNQ1 inh, KCNK9 block, hERG rescue, KCNQ1 act)
COc1cccc(/C=N/NC(=O)c2cc(-c3ccccn3)nc3ccccc23)c1O	none (no result: Kir21 block, KCNQ1 inh, KCNK9 block, hERG rescue, KCNQ1 act)
O=c1cc(-c2ccccc2)nc2c(-c3ccccc3)c(C(F)(F)F)[nH]n12	hERG rescue 54.3, KCNQ1 act 13 | KCNK9 block conf inactive | Kir2-1 spec inactive | KCNK9 uninduced inactive
O=C(Nc1c(Cl)cccc1Cl)c1ccc(-c2ccccc2)cc1	KCNK9 block -8.46 | KCNK9 block conf 33.5% | Kir2-1 spec inactive | KCNK9 uninduced inactive

Assay outcomes as filed in PubChem BioAssay.
